# Test results taken from publication PMC6366850 (Chembiochem : a European journal of chemical biology, 2018).
# Where two headings read alike, the source gives them in different places.
# Columns and labels:
# [1] = target: T1, Human Neutrophil Elastase (Homo sapiens, UniProt P08246); assay: Human neutrophil elastase inhibition assay; assay type: biochemical; conditions: for fold less potent than 1, HNE: ratio of IC50 values
# T1 sequence (P08246 30-267): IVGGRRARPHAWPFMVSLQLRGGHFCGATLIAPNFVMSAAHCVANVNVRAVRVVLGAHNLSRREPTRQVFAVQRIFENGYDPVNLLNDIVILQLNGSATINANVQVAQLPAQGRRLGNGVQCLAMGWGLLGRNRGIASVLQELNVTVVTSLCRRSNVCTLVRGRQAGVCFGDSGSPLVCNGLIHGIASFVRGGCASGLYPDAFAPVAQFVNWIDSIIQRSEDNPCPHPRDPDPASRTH
# [2] = target: Porcine Pancreatic Elastase (Sus scrofa, UniProt P00772); assay: Porcine pancreatic elastase inhibition assay; assay type: biochemical
# Porcine Pancreatic Elastase, sequence (P00772 27-266): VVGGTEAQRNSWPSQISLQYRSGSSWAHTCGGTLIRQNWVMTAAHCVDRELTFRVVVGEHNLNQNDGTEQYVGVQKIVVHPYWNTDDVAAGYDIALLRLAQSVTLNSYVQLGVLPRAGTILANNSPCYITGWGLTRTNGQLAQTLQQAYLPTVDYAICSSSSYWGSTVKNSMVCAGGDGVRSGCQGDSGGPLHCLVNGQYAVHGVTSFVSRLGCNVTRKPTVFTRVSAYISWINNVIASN
# [3] = target: T2, Human neutrophil elastase (HNE) (Homo sapiens, UniProt P08246); assay: In vitro cleavage of CD40-IgG chimera; assay type: biochemical; conditions: qualitative gel assessment; for complete inhibition of CD40ch cleavage up to (concentration): tested 0.001–100 μM, 2 h pre-incubation with HNE
# T2 sequence (P08246 30-267): T1 sequence (P08246 30-267)
# Procedure, shortened: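 Human neutrophil elastase (100 μg/mL stock in 0.1 M Tris-NaCl, pH 7.5) was pre-incubated 2 h at 4 °C with test compound (0.001–100 μM) or DMSO. CD40-IgG chimera (human CD40 residues 21–193 fused to human IgG1 fragment) was then added at an elastase:CD40 molar ratio of 1:10 and incubated 1.5 h at 37 °C. Reactions were stopped by freezing and fragments run on reducing SDS-PAGE (2% mercaptoethanol). Gels were silver-stained and bands judged qualitatively; controls were elastase only and CD40 only.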
# [4] = system: CD40 cleavage by HNE in MDA-MB-231 cells; assay: Cleavage of CD40 by HNE in MDA-MB-231 cells, Western blot; assay type: cell-based, human; conditions: 100 nM HNE, 24 h
# Procedure, shortened: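 MDA-MB-231 cells seeded at 150,000/well; after 24 h, medium was replaced with medium containing 100 nM recombinant human neutrophil elastase plus test compound in DMSO or solvent. Lysates were taken after 24 h incubation and protein measured by BCA. 17 μg protein was run on SDS-PAGE, blotted to PVDF and probed with anti-CD40 antibody detecting the N-terminal fragment, with chemiluminescent detection.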
# [5] = system: MDA-MB-231 cells; assay: Transwell migration assay; assay type: cell-based, human; conditions: 48 h; for effect on migration of MDA-MB-231 cells: 100 nM HNE
# Procedure, shortened: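 Transwell inserts with 8 μm pore PET membranes. 5000 MDA-MB-231 cells in DMEM/10% FBS were seeded in the insert with test compound in DMSO or solvent, with or without 100 nM recombinant HNE; the lower chamber held complete medium with the same additions. Plates were incubated 48 h at 37 °C, 5% CO₂, and non-migrated cells were swabbed off. Migrated cells were crystal violet-stained and counted microscopically, in triplicate. Comparisons to solvent control used a two-tailed unpaired t test.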
# [6] = target: T3, Bovine Pancreatic Chymotrypsin (Bos taurus, UniProt P00766); assay: Chymotrypsin inhibition assay; assay type: biochemical
# Procedure, shortened: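 Bovine pancreatic α-chymotrypsin in 50 mM Tris-HCl, 100 mM NaCl, 1 mM CaCl₂, pH 7.8. Test compound in DMSO (top 100 μM final, half-log dilutions) was pre-incubated with enzyme for 30 min at room temperature. Substrate was N-succinyl-Gly-Gly-Phe-p-nitroanilide (1.5 mM solution). A405 was read every 30 s for 30 min, with a PMSF positive control. Percent activity came from initial slopes relative to solvent control.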
# [7] = system: MDA-MB-231 cells; assay: Cell viability assay; assay type: cell-based, human; conditions: 48 h, MTT
# Procedure, shortened: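 MDA-MB-231 cells seeded at 12,000 cells/well and grown 24 h, then exposed to test compound, HNE or DMSO solvent control. After 48 h, viability was read by MTT per the kit instructions.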
# [8] = system: ICAM-1 gene expression in MDA-MB-231 cells; assay: ICAM-1 gene expression by RT-qPCR; assay type: cell-based, human; conditions: 12 h
# Procedure, shortened: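 MDA-MB-231 cells seeded at 500,000/well, grown 24 h, then serum-starved 24 h in DMEM. Medium was replaced with serum-free DMEM containing test compound or solvent, with 100 nM HNE where applied, for 12 h. RNA was isolated, reverse-transcribed with oligo(dT), and ICAM-1 transcripts were quantified by TaqMan qPCR.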
# [9] = system: sICAM-1 (ICAM-1 shedding) in MDA-MB-231 cells; assay: sICAM-1 levels by ICAM-1 AlphaLisa; assay type: cell-based, human; conditions: 12 h; for reduction in the levels of sICAM-1: co-treatment with 100 nM HNE
# Procedure, shortened: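 MDA-MB-231 cells were grown overnight, starved 24 h, then placed in serum-free DMEM containing test compound or solvent, with 100 nM HNE where applied. After 12 h, culture medium was collected and soluble ICAM-1 quantified by AlphaLisa.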
# [10] = system: MDA-MB-231 cells; assay: HNE-induced morphological changes; assay type: cell-based, human
# [11] = target: purified 20S human proteasome (Homo sapiens, UniProt P28074); assay: Proteasome activity assay; assay type: biochemical; conditions: 50 μM, compared to positive control epoxomicin
# Procedure, shortened: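 Purified human 20S proteasome (0.1 μg/well final) was pre-incubated 10 min at room temperature with test compound (50 μM final). Suc-LLVY-AMC substrate (75 μM final) was then added to measure chymotrypsin-like activity, using a commercial kit per the manufacturer's protocol.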
# [12] = target: T3, Bovine Pancreatic Chymotrypsin; conditions: read-out: reported IC50 against bovine chymotrypsin; cited from earlier work
# [13] = read-out: IC50 Human Neutrophil Elastase, mean ± SD, n=3, 15 min pre-incubation
smiles,measurement,setting,value
"CCCC(=O)N[C@@H](C)C(=O)N[C@H](C(=O)N[C@@H]1C(=O)N[C@@H](CC(C)C)C(=O)N[C@H]2CC[C@@H](O)N(C2=O)[C@@H](Cc2ccccc2)C(=O)N(C)[C@@H](Cc2ccc(O)cc2)C(=O)N[C@@H](C(C)C)C(=O)O[C@@H]1C)[C@H](C)O [Loggerpeptin A (1), loggerpeptin A]",IC50,[1]; [13],290 ± 40 nM
"CCCC(=O)N[C@@H](C)C(=O)N[C@@H](C(=O)N[C@@H]1C(=O)N[C@@H](CC(C)C)C(=O)N[C@H]2CC[C@@H](O)N(C2=O)[C@@H](Cc2ccccc2)C(=O)N(C)[C@@H](Cc2ccc(O)cc2)C(=O)N[C@@H](C(C)C)C(=O)O[C@H]1C)[C@@H](C)OC(=O)[C@H](C)NC(=O)CCC [Loggerpeptin B (2), loggerpeptin B]","fold less potent than 1, HNE",[1],3 fold
same,IC50,[1]; [13],890 ± 90 nM
"C/C=C(\NC(=O)[C@H](C)NC(=O)CCC)C(=O)N[C@@H]1C(=O)N[C@@H](CC(C)C)C(=O)N[C@H]2CC[C@@H](O)N(C2=O)[C@@H](Cc2ccccc2)C(=O)N(C)[C@@H](Cc2ccc(O)cc2)C(=O)N[C@@H](C(C)C)C(=O)O[C@@H]1C [Loggerpeptin C (3), loggerpeptin C]","fold less potent than 1 and 2, porcine pancreatic elastase",[2]; ratio of IC50 values,2 fold
same,"fold less potent than 1, HNE",[1],2 fold
same,IC50,[1]; [13],620 ± 380 nM
same,complete inhibition of CD40ch cleavage up to (concentration),[3],10 µM
same,inhibition of HNE processing of CD40 in cells,[4]; 10 μM,lacked significant activity
same,inhibition of HNE processing of CD40 in cells,[4]; 50 μM,marginal activity
same,effect on migration of MDA-MB-231 cells,[5]; different concentrations,no effect on migration
"C/C=C1\NC(=O)[C@@H](NC(=O)[C@@H](NC(=O)[C@H](C)NC(=O)CCC)[C@@H](C)O)[C@@H](C)OC(=O)[C@H](C(C)C)NC(=O)[C@H](Cc2ccc(O)cc2)N(C)C(=O)[C@H](Cc2ccccc2)N2C(=O)[C@H](CC[C@H]2O)NC1=O [Molassamide (4), molassamide]",IC50,[6],240 ± 10 nM
same,IC50,[2],50 ± 10 nM
same,IC50,[1],110 ± 10 nM
same,fold more potent than 3 in inhibiting CD40ch cleavage,[3],10 fold
same,complete inhibition of CD40ch cleavage up to (concentration),[3],1 µM
same,inhibition of HNE processing of CD40 in cells,[4]; 50 μM,virtually complete inhibition
same,effect on viability of MDA-MB-231 cells,[7],no reduction in cell viability
same,elastase-induced ICAM-1 expression levels,[8]; 100 nM HNE,dose-dependent decrease
same,ICAM-1 expression levels in the absence of HNE,[8]; without HNE,no significant change
same,reduction in the levels of sICAM-1,[9]; 10 μM,35%
same,reduction in the levels of sICAM-1,[9]; 50 μM,65%
same,effect on the levels of sICAM-1 in the absence of HNE,[9]; without HNE,no effects
same,HNE-induced cell rounding prevented up to (concentration),"[10]; co-treatment with 100 nM HNE, 3 h",10 µM
same,morphological changes upon treatment with compound only,"[10]; without HNE, up to 50 μM",no morphological changes
same,effect on migration of MDA-MB-231 cells,[5]; 10 μM,inhibited the migration
same,effect on migration of MDA-MB-231 cells in the absence of HNE,[5]; without HNE,did not exhibit any migration inhibitory activity
same,inhibition of chymotrypsin-like activity of proteasomes,[11],did not inhibit
"CC(C)(C)C(=O)Oc1ccc(S(=O)(=O)Nc2ccccc2C(=O)NCC(=O)O)cc1 [Sivelestat, reference compound]",IC50,[2],3550 ± 140 nM
CC(=O)N1CCC[C@H]1C(=O)N[C@H](C(=O)N[C@@H]1C(=O)N[C@@H](CC(C)C)C(=O)N[C@H]2CC[C@@H](O)N(C2=O)[C@@H](Cc2ccccc2)C(=O)N(C)[C@@H](Cc2ccc(O)cc2)C(=O)N[C@@H](C(C)C)C(=O)O[C@@H]1C)[C@@H](C)O [kempopeptin A],IC50,[12],300 nM
